CHO parental Ca – signal in parental CHO cells, OX1R antagonist counter-screen; parental CHO-K1, ATP-induced calcium, Fluo-8 fluorescence; inhibition, % at 5.6 µM; AID 463079; actives 0.63% (n = 330,000);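 active = inhibition above that plate's mean sample inhibition plus 3 SD, cut at about 26% in these data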
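Test system: untransfected parental CHO cell line; also added: ATP stimulus; dosing: 5.6 µM, single dose; signal: calcium-sensitive Fluo-8 fluorescence; measure: percent inhibition of ATP-evoked calcium rise, normalized to controls; benchmarks: low control ATP plus DMSO, high control DMSO only; replication: one well per compound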
OX1R antag-1 – antagonists of human orexin 1 receptor (OX1R); actives 1.8% (n = 330,000); O43613; OX1R-expressing cells, FRET antagonist read-out; inhibition, % at 6.6 µM; in the data active = inhibition mostly above about 38%, no sharp cut-off; inactive = mostly below about 40%
OX1R antag-2 – blocks the human orexin 1 receptor | O43613 | CHO/OX1R cells, Fluo-8 calcium fluorescence, orexin A | inhibition, % at 5 µM | actives 0.43% (n = 330,000) | AID 434989;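 active = inhibition above its plate's threshold, mean inhibition of all tested compounds on the plate plus 3 SD, cut at about 37% in these data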
TAAR1 antag – antagonists of human TAAR1. Q96RJ0. inhibition, % at 3 µM. actives 1.5% (n = 360,000). CHO RD-HGA16 TAAR1, Fluo-8 calcium fluorescence, antagonist;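 active = inhibition above a per-plate cutoff, the mean inhibition of test compounds on that plate plus 3 SD, cut at about 49% in these data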
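Test system: RD-HGA16 CHO cells with stable hTAAR1 and Gα16 / Probe or stimulus: EC80 β-phenethylamine stimulus / Times: seeding 17-24 h prior, 75-min 37 °C, 30-min RT dye loading / Detection: Fluo-8 calcium-sensitive fluorescence / Read-out basis: % inhibition scaled between DMSO and EC80 PEA controls / Repeats: singlicate, one well per test compound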
TAAR1 ag – human TAAR1 agonism; Q96RJ0; CHO RD-HGA16 TAAR1, Fluo-8 calcium fluorescence; vehicle wells 0%, saturating PEA agonist 100%; activation, % at 3 µM; actives 0.99% (n = 360,000); AID 624467;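 active = activation above the mean activation of all test compounds in the run plus 3 SD, cut at about 38% in these data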
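Signal – calcium-sensitive Fluo-8 signal, excitation 470-495, emission 515-575 nm · System – RD-HGA16 (CHO) cells co-expressing Gα16 and hTAAR1 · Incubation – 17-24 h seeding, 75 min 37 °C dye, 30 min RT · Compound dosing – 3 µM single concentration · Repeats – no replicates (n 1)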
GPR7 antag – human neuropeptides B/W receptor 1 antagonism. actives 1.1% (n = 290,000). GPR7-expressing cells, fluorescence antagonist assay. P48145. inhibition, % at 4.4 µM; in the data active = inhibition above about 16%, passing the limit was not always enough;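 also: cells stimulated with the agonist NPW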
Target sequence (P48145 whole entry, looked up): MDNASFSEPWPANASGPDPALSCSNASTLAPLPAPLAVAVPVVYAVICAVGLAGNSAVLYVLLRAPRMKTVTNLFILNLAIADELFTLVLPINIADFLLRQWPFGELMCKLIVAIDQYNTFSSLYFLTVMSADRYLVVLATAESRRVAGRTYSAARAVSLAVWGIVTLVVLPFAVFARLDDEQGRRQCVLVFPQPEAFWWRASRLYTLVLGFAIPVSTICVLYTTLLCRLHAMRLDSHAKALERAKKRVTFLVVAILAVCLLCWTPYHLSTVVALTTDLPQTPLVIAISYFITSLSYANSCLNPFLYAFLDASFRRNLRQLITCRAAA
GPR7 antag conf – human GPR7 antagonism, confirmation assay; shares compounds with GPR7 antag; GPR7-expressing cells, calcium fluorescence antagonist mode; inhibition, % at 4.4 µM; actives 52% (n = 2,400); AID 1952; in the data active = inhibition above about 24%;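 also: stimulated with the GPR7 agonist NPW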
MCHR1 antag – counter-screen for GPR7 antagonists: antagonists of human MCHR1; shares compounds with GPR7 antag; MCHR1-expressing cells, fluorescence antagonist assay; inhibition, % at 4.4 µM; actives 62% (n = 2,400); in the data active = inhibition above about 22%
Large screens that a line does not name were inactive (follow-up assays come after a bar, where shown); ! = a repeat was not active. Compounds with a hit are over-represented: about 4.5% of the library has one in this group of screens.

O=C(CCn1ccc2ccccc21)Nc1ccc(N2CCOCC2)cc1	GPR7 antag 30 | GPR7 antag conf inactive | MCHR1 antag inactive
Cc1nc2n(n1)C(O)c1cc([N+](=O)[O-])ccc1S2 (stereo unspecified)	OX1R antag-1 92.5, GPR7 antag 30.6 (no result: TAAR1 antag, TAAR1 ag) | GPR7 antag conf inactive | MCHR1 antag inactive
CC(=O)c1cccc(NC(=O)CSc2nnc(C(C)N(C)C)n2-c2ccc(F)cc2)c1 (stereo unspecified)	GPR7 antag 34.6 | GPR7 antag conf inactive | MCHR1 antag inactive
O=c1[nH]c(=S)[nH]c2c1CN(Cc1ccc(F)cc1)CC2	GPR7 antag 30 | GPR7 antag conf inactive | MCHR1 antag inactive
CC#CCN(CC#CC)S(=O)(=O)c1ccc(-n2cnnn2)c(OC)c1	GPR7 antag 24 | GPR7 antag conf inactive | MCHR1 antag inactive
C/C(=N/NC(=O)c1cccs1)c1cccc(NC(=O)C2CC2)c1	GPR7 antag 36 | GPR7 antag conf inactive | MCHR1 antag inactive
CC(C)Nc1nnc(SCc2cc(=O)n3ccsc3n2)s1	GPR7 antag 24.8 | GPR7 antag conf inactive | MCHR1 antag inactive
CCc1ccc2[nH]c(=O)c(C(c3nnnn3Cc3ccc(OC)cc3)N3CCOCC3)cc2c1 (stereo unspecified)	GPR7 antag 29 | GPR7 antag conf inactive | MCHR1 antag inactive
COC(=O)c1ccc(NS(=O)(=O)c2ccc(SC)cc2)cc1	none
CC(C)(O)C(=O)N=Nc1c(O)[nH]c2ccccc12	none
COCCNS(=O)(=O)c1cc2[nH]c3c(c2cc1C)C(=O)CC(C)(C)C3	none
O=C(Nc1ccccc1)[C@@H]1[C@@H]2C(=O)N(c3ccc(F)cc3)C(=O)[C@@H]2[C@H]2C=CC=NN21	GPR7 antag 26.8 | GPR7 antag conf inactive | MCHR1 antag inactive
O=C(c1ccccc1)N(Cc1cccc(Br)c1)C1CCS(=O)(=O)C1 (stereo unspecified)	GPR7 antag 35 | GPR7 antag conf inactive | MCHR1 antag inactive
COc1ccc(Br)c(Cn2c(C)c(C(=O)NCCC#N)sc2=O)c1	none (no result: CHO parental Ca, OX1R antag-1, OX1R antag-2, GPR7 antag)
Cc1nonc1CN(C)C(=O)c1cc(COc2ccc(F)cc2Cl)on1	GPR7 antag 30.2 | GPR7 antag conf inactive | MCHR1 antag 25.9
CCn1c(=O)c(=O)[nH]c2cc(C(=O)NC3CCCc4ccccc43)ccc21 (stereo unspecified)	GPR7 antag 23.2 | GPR7 antag conf inactive | MCHR1 antag inactive
Cc1ccc(CCNC(=O)C2CC(=O)N(C3CCCCC3)C2)cc1 (stereo unspecified)	GPR7 antag 28 | GPR7 antag conf inactive | MCHR1 antag inactive
COCCN(C(=O)CSc1nc2ccccc2o1)c1c(N)n(Cc2ccccc2)c(=O)[nH]c1=O	none (no result: GPR7 antag)
COc1ccc(S(=O)(=O)Nc2cccc3c2O[C@H](CN(C)C(=O)Nc2ccc(C(F)(F)F)cc2)[C@@H](C)CN([C@H](C)CO)C3=O)cc1	none (no result: GPR7 antag)
FC(F)Sc1ccc(NC(=S)NCC2CCCCC2)cc1	TAAR1 antag 49.6, GPR7 antag 33.8 | GPR7 antag conf 57.6 | MCHR1 antag 75.4
O=C(O)/C=C/c1cn(-c2ccccc2)nc1-c1cc2ccccc2o1	none
COc1cccc2cc(C(=O)c3ccc([N+](=O)[O-])cc3)oc12	none
COc1cccc(NC(=O)CN2C(=O)COc3ccc(S(=O)(=O)N4CCC(C)CC4)cc32)c1	GPR7 antag 23 | GPR7 antag conf inactive | MCHR1 antag inactive
Cc1ccccc1OCCn1cnc2cc([N+](=O)[O-])ccc2c1=O	TAAR1 antag 49, GPR7 antag 26 | GPR7 antag conf 27 | MCHR1 antag 55
c1ccc2c(-c3[nH]ncc3CNCCCn3ncc4ccccc43)cccc2c1	GPR7 antag 22.4 | GPR7 antag conf 27.1 | MCHR1 antag 51.7
Cc1c(Cl)cccc1N1C(=O)CC(Sc2ccccc2N)C1=O (stereo unspecified)	none (no result: CHO parental Ca, OX1R antag-1, OX1R antag-2, GPR7 antag)
Cc1cc(C)c(S(=O)(=O)c2ccc(Cl)cc2)c(Cl)n1	none
Cc1ccc(C)c(N(C)S(=O)(=O)c2ccc3c(c2)oc(=O)n3C)c1	none

Screening results (PubChem)
